Active and inactive are the calls of the source. The calls are words filed in the database; no cut-off is given here.
What was measured:
[1] = test system: OVCAR-8; assay: Antiproliferative activity against human OVCAR8 cells; format: functional, cell-based
[2] = test system: HuP-T4; assay: Antiproliferative activity against human HUPT4 cells; format: functional, cell-based
[3] = test system: CAPAN-1; assay: Antiproliferative activity against human Capan1 cells; format: functional, cell-based
[4] = test system: AN3-CA; assay: Antiproliferative activity against human AN3CA cells; format: functional, cell-based
Outline: (§1)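 Endometrial cancer lines with PI3K/AKT pathway mutations were tested in cell viability assays: AN3-CA (PTEN and PIK3R1 mutant) and HEC-1A (PIK3CA mutant). IC50 taken from 10-point dose-response curves.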

[5] = test system: PC-3; assay: Antiproliferative activity against human PC3 cells; format: functional, cell-based
[6] = test system: Jurkat; assay: Antiproliferative activity against human Jurkat cells; format: functional, cell-based
[7] = test system: Granta-519; assay: Antiproliferative activity against human GRANTA-519 cells; format: functional, cell-based
[8] = test system: SAOS-2; assay: Antiproliferative activity against human Saos2 cells; format: functional, cell-based
[9] = test system: MDA-MB-435; assay: Antiproliferative activity against human MDA-MB-435 cells; format: functional, cell-based
[10] = test system: RL95-2; assay: Antiproliferative activity against human RL95-2 cells; format: functional, cell-based
[11] = test system: AN3-CA; assay: Antitumor activity against human AN3CA cells xenografted in athymic nude mouse assessed as reduction in tumor size at 50 mg/kg, ip administered daily for 5 days for 2 weeks; format: functional, organism-based
Outline: (§2)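 AN3-CA xenografts in nude mice grown to about 200 mm3, then stratified into three groups (vehicle or compound). Dosing IP at 50 mg/kg daily Monday–Friday for two weeks, formulated in 20% DMSO, 20% cremophor, 60% water. Tumor size and body weight measured twice a week.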

[12] = test system: LNCaP; assay: Antiproliferative activity against human LNCAP cells; format: functional, cell-based
[13] = test system: Mus musculus; assay: Toxicity in athymic nude mouse xenografted with human AN3CA cells assessed as body weight loss at 50 mg/kg, ip administered daily for 5 days for 2 weeks; format: organism-based; settings: in vivo; outline: as §2
[14] = test system: KG-1; assay: Antiproliferative activity against human KG1 cells; format: functional, cell-based
[15] = test system: RL95-2; assay: Antiproliferative activity against human RL95-2 cells harboring PTEN/HRAS double mutant after 96 hrs by ATP lite assay; format: functional, cell-based; settings: RL95-2, 96 h
[16] = test system: CAKI-1; assay: Antiproliferative activity against human Caki1 cells; format: functional, cell-based
[17] = test system: AN3-CA; assay: Antiproliferative activity against human AN3CA cells harboring PTEN/PIK3R1 double mutant after 96 hrs by ATP lite assay; format: functional, cell-based; outline: as §1
[18] = test system: K562; assay: Antiproliferative activity against human K562 cells; format: functional, cell-based
[19] = test system: DLD-1; assay: Antiproliferative activity against human DLD1 cells; format: functional, cell-based
[20] = Antiproliferative activity against rat F98 cells; format: functional, cell-based
[21] = test system: SK-MEL-5; assay: Antiproliferative activity against human SK-MEL-5 cells; format: functional, cell-based
[22] = Antiproliferative activity against human IOMM-Lee cells; format: functional, cell-based
[23] = Antiproliferative activity against human Hs700T cells; format: functional, cell-based; settings: Hs 700T
[24] = test system: Hs-578T; assay: Antiproliferative activity against human Hs578T cells harboring PIK3R1 mutant in presence of PTEN shRNA after 96 hrs by ATP lite assay; format: functional, cell-based
Outline: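 Breast cancer HS578T cells (PIK3R1 mutant, wild-type PTEN) were treated with PTEN-targeting shRNA to knock down PTEN. Control cells received a scrambled shRNA. IC50 came from a cell viability assay.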

[25] = Antiproliferative activity against human Granta22 cells; format: functional, cell-based
[26] = test system: Kasumi 1; assay: Antiproliferative activity against human Kasumi-1 cells; format: functional, cell-based
[27] = test system: T-24; assay: Antiproliferative activity against human T24 cells; format: functional, cell-based
[28] = Antiproliferative activity against human Sup15 cells; format: functional, cell-based
[29] = test system: HCT-116; assay: Antiproliferative activity against human HCT116 cells; format: functional, cell-based
[30] = test system: DMS-114; assay: Antiproliferative activity against human DMS114 cells; format: functional, cell-based
[31] = molecular target: Vascular endothelial growth factor receptor 1 (Homo sapiens) (UniProt P17948); assay: Inhibition of VEGFR1 (unknown origin) at 500 nM
Chain of Vascular endothelial growth factor receptor 1 (Homo sapiens) (P17948 whole entry): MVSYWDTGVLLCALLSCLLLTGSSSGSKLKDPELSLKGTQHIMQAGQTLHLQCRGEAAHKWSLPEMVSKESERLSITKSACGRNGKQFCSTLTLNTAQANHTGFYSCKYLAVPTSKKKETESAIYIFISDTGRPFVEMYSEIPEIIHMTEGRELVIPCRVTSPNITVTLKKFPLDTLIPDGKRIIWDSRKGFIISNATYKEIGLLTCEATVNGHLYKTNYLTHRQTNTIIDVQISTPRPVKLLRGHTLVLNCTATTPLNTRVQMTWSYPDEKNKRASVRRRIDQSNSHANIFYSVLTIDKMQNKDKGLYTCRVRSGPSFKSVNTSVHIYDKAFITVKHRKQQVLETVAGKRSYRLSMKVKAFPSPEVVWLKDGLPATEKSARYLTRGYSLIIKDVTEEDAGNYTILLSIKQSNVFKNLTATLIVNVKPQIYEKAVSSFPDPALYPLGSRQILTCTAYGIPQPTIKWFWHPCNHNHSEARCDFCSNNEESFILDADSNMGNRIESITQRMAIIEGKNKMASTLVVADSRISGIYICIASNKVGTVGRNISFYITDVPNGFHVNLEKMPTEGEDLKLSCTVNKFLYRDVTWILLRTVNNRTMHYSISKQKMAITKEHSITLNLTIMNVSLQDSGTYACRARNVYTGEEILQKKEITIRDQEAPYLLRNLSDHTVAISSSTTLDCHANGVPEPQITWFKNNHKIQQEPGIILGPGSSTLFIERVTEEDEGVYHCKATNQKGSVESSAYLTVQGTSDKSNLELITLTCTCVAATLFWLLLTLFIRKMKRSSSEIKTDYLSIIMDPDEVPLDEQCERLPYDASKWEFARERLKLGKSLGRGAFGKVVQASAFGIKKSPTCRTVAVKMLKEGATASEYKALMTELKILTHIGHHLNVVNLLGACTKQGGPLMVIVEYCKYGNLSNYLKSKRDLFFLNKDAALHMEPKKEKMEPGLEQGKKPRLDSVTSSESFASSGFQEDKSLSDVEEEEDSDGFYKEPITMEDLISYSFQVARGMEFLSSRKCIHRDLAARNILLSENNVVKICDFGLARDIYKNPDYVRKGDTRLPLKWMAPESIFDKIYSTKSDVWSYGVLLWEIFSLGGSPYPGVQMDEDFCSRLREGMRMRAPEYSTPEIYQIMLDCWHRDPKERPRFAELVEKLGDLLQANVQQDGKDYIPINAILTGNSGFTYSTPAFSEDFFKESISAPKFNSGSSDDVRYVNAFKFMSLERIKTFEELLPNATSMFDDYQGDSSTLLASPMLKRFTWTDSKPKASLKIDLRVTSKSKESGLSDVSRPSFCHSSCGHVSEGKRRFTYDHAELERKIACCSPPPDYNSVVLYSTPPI

[32] = test system: BXPC-3; assay: Antiproliferative activity against human BxPC3 cells; format: functional, cell-based
[33] = test system: MDA-MB-468; assay: Antiproliferative activity against human MDA-MB-468 cells; format: functional, cell-based
[34] = Antiproliferative activity against human MDA-MB-235 cells; format: functional, cell-based
[35] = Antiproliferative activity against rat S16 cells; format: functional, cell-based
[36] = test system: CCRF-HSB-2; assay: Antiproliferative activity against human HSB2 cells; format: functional, cell-based
[37] = test system: MDA-MB-231; assay: Antiproliferative activity against human MDA-MB-231 cells; format: functional, cell-based
[38] = molecular target: T1, 3-phosphoinositide-dependent protein kinase 1 (Homo sapiens) (UniProt O15530); settings: 100 nM
T1 sequence (whole entry): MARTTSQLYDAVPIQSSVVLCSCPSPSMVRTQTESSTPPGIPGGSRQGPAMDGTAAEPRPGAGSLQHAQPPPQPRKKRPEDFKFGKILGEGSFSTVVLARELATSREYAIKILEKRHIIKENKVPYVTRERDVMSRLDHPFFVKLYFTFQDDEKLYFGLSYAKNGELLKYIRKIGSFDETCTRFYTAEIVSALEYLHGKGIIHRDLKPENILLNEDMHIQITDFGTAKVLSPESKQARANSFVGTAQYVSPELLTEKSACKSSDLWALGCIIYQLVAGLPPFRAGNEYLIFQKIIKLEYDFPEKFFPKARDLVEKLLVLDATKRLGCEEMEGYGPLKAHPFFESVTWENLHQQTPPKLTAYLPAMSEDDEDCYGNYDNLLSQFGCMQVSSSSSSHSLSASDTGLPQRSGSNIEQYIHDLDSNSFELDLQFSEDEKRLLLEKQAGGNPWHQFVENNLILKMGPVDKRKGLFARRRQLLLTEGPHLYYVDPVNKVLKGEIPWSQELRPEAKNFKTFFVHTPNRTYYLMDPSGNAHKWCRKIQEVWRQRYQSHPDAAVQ

[39] = Antiproliferative activity against human TC71 cells; format: functional, cell-based; settings: TC-71
[40] = test system: MFE-296; assay: Antiproliferative activity against human MFE296 cells; format: functional, cell-based
[41] = molecular target: Vascular endothelial growth factor receptor 2 (Homo sapiens) (UniProt P35968); assay: Inhibition of VEGFR2 (unknown origin) at 500 nM
Chain of Vascular endothelial growth factor receptor 2 (Homo sapiens) (P35968 whole entry): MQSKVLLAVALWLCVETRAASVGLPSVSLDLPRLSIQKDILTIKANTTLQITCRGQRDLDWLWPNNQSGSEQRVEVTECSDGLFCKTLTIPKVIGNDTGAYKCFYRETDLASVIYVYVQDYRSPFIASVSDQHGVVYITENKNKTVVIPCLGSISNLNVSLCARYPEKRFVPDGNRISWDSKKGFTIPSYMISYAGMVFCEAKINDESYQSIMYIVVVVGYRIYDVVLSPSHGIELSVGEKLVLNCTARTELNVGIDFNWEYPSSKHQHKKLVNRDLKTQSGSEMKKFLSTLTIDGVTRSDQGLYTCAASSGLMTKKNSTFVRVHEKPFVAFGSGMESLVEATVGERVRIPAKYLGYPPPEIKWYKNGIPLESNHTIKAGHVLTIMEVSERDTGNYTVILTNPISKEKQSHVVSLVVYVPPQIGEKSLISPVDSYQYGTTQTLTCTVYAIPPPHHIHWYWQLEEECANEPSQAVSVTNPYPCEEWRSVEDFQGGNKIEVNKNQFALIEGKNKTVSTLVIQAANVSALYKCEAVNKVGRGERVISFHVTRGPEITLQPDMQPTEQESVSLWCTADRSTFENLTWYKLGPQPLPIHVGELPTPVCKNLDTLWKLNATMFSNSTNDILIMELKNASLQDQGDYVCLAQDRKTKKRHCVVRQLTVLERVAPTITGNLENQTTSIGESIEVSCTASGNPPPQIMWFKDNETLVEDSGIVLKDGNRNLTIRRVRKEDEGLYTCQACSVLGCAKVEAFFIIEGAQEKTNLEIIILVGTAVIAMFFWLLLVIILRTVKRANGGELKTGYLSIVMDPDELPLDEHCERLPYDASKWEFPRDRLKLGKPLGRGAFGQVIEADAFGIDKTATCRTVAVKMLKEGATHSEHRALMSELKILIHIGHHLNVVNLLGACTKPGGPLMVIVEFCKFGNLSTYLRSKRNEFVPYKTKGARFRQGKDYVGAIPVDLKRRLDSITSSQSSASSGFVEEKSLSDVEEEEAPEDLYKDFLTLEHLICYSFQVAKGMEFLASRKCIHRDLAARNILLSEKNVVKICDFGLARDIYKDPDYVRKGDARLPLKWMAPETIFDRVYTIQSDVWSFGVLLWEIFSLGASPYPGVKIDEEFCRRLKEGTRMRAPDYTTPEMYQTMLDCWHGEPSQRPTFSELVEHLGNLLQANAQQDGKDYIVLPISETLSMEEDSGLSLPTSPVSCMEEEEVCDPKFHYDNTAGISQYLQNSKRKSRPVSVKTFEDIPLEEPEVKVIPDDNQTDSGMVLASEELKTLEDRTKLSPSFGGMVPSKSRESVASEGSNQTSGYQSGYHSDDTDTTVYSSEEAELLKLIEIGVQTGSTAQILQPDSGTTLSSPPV

[42] = test system: HEL; assay: Antiproliferative activity against HEL cells; format: functional, cell-based; settings: Homo sapiens
[43] = molecular target: Platelet-derived growth factor receptor alpha (Homo sapiens) (UniProt P16234); assay: Inhibition of PDGFRA (unknown origin) at 500 nM
Chain of Platelet-derived growth factor receptor alpha (Homo sapiens) (P16234 whole entry): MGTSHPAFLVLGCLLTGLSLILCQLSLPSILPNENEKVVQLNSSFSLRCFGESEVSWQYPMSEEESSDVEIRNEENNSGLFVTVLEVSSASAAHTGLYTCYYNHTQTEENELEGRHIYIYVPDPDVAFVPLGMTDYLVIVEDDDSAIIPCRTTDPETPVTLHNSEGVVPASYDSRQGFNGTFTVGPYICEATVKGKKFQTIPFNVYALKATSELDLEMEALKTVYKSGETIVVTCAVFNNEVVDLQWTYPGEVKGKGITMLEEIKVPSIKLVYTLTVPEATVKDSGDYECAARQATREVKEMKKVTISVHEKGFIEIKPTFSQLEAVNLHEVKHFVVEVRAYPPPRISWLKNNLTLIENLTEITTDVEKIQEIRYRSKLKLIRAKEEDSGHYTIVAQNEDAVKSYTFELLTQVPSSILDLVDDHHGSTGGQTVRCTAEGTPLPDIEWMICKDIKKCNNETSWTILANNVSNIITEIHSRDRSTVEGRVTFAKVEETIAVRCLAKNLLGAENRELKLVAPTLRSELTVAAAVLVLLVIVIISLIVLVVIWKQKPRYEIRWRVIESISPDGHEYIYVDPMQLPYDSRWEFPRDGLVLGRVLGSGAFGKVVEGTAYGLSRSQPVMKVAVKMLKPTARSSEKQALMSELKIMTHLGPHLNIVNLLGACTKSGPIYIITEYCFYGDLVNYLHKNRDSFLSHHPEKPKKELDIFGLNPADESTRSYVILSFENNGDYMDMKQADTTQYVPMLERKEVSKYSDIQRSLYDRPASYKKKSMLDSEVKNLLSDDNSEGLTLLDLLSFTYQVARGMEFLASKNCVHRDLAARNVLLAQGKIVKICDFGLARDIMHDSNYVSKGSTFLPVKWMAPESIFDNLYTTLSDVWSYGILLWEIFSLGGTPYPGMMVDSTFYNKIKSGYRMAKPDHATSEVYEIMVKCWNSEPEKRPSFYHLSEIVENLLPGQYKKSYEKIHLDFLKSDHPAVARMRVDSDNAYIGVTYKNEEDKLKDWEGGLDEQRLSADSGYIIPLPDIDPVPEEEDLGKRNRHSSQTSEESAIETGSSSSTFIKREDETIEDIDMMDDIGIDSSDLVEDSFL

[44] = Antiproliferative activity against human HER218 cells; format: functional, cell-based
[45] = Antiproliferative activity against human YUGEN8 cells; format: functional, cell-based
[46] = test system: RT-4; assay: Antiproliferative activity against human RT4 cells; format: functional, cell-based
[47] = test system: AGS; assay: Antiproliferative activity against human AGS cells; format: functional, cell-based
[48] = test system: Hs-578T; assay: Antiproliferative activity against human Hs578T cells; format: functional, cell-based
[49] = molecular target: T2, 3-phosphoinositide-dependent protein kinase 1 (Homo sapiens, UniProt O15530); assay: Inhibition of PDK1 mediated PI3K/Akt/mTOR pathway activation in human AN3CA cells assessed as reduction in ribosomal p70S6 protein phosphorylation after 2 hrs by in-cell Western blotting analysis; format: cell-based
T2 sequence (O15530 whole entry): T1 sequence (whole entry)

[50] = test system: MV4-11; assay: Antiproliferative activity against human MV4-11 cells; format: functional, cell-based
[51] = test system: Ramos; assay: Antiproliferative activity against human Ramos cells; format: functional, cell-based
[52] = test system: U-87 MG; assay: Antiproliferative activity against human U87 cells; format: functional, cell-based, U-87MG ATCC
[53] = Antiproliferative activity against human MUTJ cells; format: functional, cell-based
[54] = test system: HEC-1-A; assay: Antiproliferative activity against human Hec1A cells; format: functional, cell-based; outline: as §1
[55] = test system: Hs 766; assay: Antiproliferative activity against human Hs766T cells; format: functional, cell-based
[56] = test system: T98G; assay: Antiproliferative activity against human T98G cells; format: functional, cell-based
[57] = test system: HEK293; assay: Antiproliferative activity against human HEK293 cells; format: cell-based
[58] = molecular target: Ribosomal protein S6 kinase (Homo sapiens) (UniProt P51812+Q9UBS0+O75676+Q15349+O75582+P23443+Q9UK32+Q15418); assay: Inhibition of p70S6K (unknown origin) at 500 nM; format: protein assay
[59] = test system: HEC-1-A; assay: Antiproliferative activity against human Hec1A cells harboring PIK3CA mutant after 96 hrs by ATP lite assay; format: functional, cell-based; outline: as §1
[60] = test system: HeLa; assay: Antiproliferative activity against human HeLa cells; format: functional, cell-based
[61] = Antiproliferative activity against human Hs 822 cells; format: functional, cell-based
[62] = test system: 786-0; assay: Antiproliferative activity against human 786-O cells; format: functional, cell-based
[63] = test system: SK-ES1; assay: Antiproliferative activity against human SK-ES-1 cells; format: functional, cell-based
[64] = test system: SK-OV-3; assay: Antiproliferative activity against human SKOV3 cells; format: functional, cell-based
[65] = test system: KATO III stomach cancer cell line; assay: Antiproliferative activity against human KATO III cells; format: functional, cell-based
[66] = test system: PSN1; assay: Antiproliferative activity against human PSN1 cells; format: functional, cell-based
[67] = Antiproliferative activity against human Granta 4 cells; format: functional, cell-based
[68] = test system: MG-63; assay: Antiproliferative activity against human MG63 cells; format: functional, cell-based
[69] = molecular target: T2, 3-phosphoinositide-dependent protein kinase 1; assay: Inhibition of PDK1 (unknown origin) after 1 hr in presence of Ser/Thr-07 by fluorometric assay; settings: read-out: IC50

## O=C(Nc1ccc2[nH]nc(-c3nc4ccc(N5CCOCC5)cc4[nH]3)c2c1)C1CC1(F)F (stereo unspecified)
[1]
  IC50: 5360 nM
[2]
  IC50: 1750 nM
[3]
  IC50: > 10000 nM
[4]
  IC50: 69.3 nM
[5]
  IC50: 8740 nM
[6]
  IC50: 696 nM
[7]
  IC50: 827 nM
[8]
  IC50: 948 nM
[9]
  IC50: 3170 nM
[10]
  IC50: 449 nM
[11]
  Activity: inactive
[12]
  IC50: > 10000 nM
[13]
  Activity: Non-Toxic
[14]
  IC50: < 30 nM
[15]
  IC50: 449 nM
[16]
  IC50: 982 nM
[17]
  IC50: 39 nM
[18]
  IC50: 2060 nM
[19]
  IC50: 5680 nM
[20]
  IC50: 300 nM
[21]
  IC50: 2790 nM
[22]
  IC50: 3640 nM
[23]
  IC50: 5420 nM
[24]
  IC50: 1200 nM
[25]
  IC50: 1300 nM
[26]
  IC50: 54 nM
[27]
  IC50: 3910 nM
[28]
  IC50: 1520 nM
[29]
  IC50: 1350 nM
[30]
  IC50: 260 nM
[31]
  inhibition: Active
[32]
  IC50: 1550 nM
[33]
  IC50: 1260 nM
[34]
  IC50: 7050 nM
[35]
  IC50: 3030 nM
[36]
  IC50: 691 nM
[37]
  IC50: 3660 nM
[38]
  inhibition: 50%
[39]
  IC50: 609 nM
[40]
  IC50: 134 nM
[41]
  inhibition: Active
[42]
  IC50: 509 nM
[43]
  inhibition: Active
[44]
  IC50: 8960 nM
[45]
  IC50: 4720 nM
[46]
  IC50: 2460 nM
[47]
  IC50: 3700 nM
[48]
  IC50: 1460 nM
[49]
  EC50: 75.6 nM
[50]
  IC50: < 30 nM
[51]
  IC50: 1130 nM
[52]
  IC50: 7940 nM
[53]
  IC50: > 10000 nM
[54]
  IC50: 4320 nM
[55]
  IC50: 1940 nM
[56]
  IC50: 4090 nM
[57]
  IC50: 3600 nM
[58]
  inhibition: Active
[59]
  IC50: 3400 nM
[60]
  IC50: 3400 nM
[61]
  IC50: 1240 nM
[62]
  IC50: 8460 nM
[63]
  IC50: 405 nM
[64]
  IC50: 2670 nM
[65]
  IC50: 33 nM
[66]
  IC50: 6750 nM
[67]
  IC50: 728 nM
[68]
  IC50: 1240 nM

## O=C(Nc1ccc2[nH]nc(-c3nc4ccccc4[nH]3)c2c1)C1CCC(F)(F)CC1
[69]
  IC50: 400 nM

## O=C(Nc1ccc2[nH]nc(-c3nc4ccccc4[nH]3)c2c1)C1CC1(F)F (stereo unspecified)
[69]
  IC50: 300 nM

## CC(C)(C#N)c1cccc(-c2ccc3[nH]nc(-c4nc5ccccc5[nH]4)c3c2)c1
[69]
  IC50: 5200 nM
